Experimental findings from ChEMBL document CHEMBL2346542, “Preliminary biological evaluation and mechanism of action studies of selected 2-arylindoles against glioblastoma” (Bioorg Med Chem, 2013) are described below.

Activity calls are given as the source filed them. The rule behind the calls is not given here. Where only a bound is given, the exact number is not on record here.

Assay [1] has as its system U-87 MG. Put plainly: Induction of oxidative stress in human U87MG cells assessed as increase in reactive oxygens species generation at 100 uM after 1 hr by H2DCFDA dye based flow cytometry. Format: functional, cell-based. The note with it: U-87MG ATCC. In a few lines: (§1)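 1321N1 (DMEM, 10% FBS, 2 mM glutamine) or U87MG (EMEM, 10% FBS, glutamine, pyruvate, NEAA) cells seeded at 20,000/well and attached overnight. Loaded with 25 µM carboxy-H2DCFDA for 30 min at 37 °C in the dark, then treated for 60 min; TBHP 100 µM was the positive control, vehicle ≤0.5% ethanol/DMSO. Washed in HBSS, trypsinised, then flow cytometry at 488/519 nm.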
(In general: A flow cytometer gives signals particle by particle.)

Assay [2] deals with 1321-N1. Nature of the assay: Induction of oxidative stress in human 1321N1 cells assessed as increase in reactive oxygens species generation at 100 uM after 1 hr by H2DCFDA dye based flow cytometry. Format: functional, cell-based. In a few lines:
as §1

Assay [3] deals with U-87 MG. Put plainly: Induction of oxidative stress in human U87MG cells assessed as increase in reactive oxygens species generation at 500 uM after 1 hr by H2DCFDA dye based flow cytometry. The format is functional, cell-based. Particulars: U-87MG ATCC. In outline: (§2)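 Cells at 20,000/well in six-well plates, attached overnight. Loaded with 25 µM carboxy-H2DCFDA for 30 min at 37 °C in the dark, then given compound at 500 µM for 60 min. Positive control TBHP 100 µM. Washed in HBSS, trypsinized, resuspended in PBS, strained. Flow cytometry at FITC ex/em 488/519 nm. Vehicle ≤0.5% ethanol and DMSO.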

Assay [4] relates to 1321-N1. Put plainly: Induction of oxidative stress in human 1321N1 cells assessed as increase in reactive oxygens species generation at 500 uM after 1 hr by H2DCFDA dye based flow cytometry. The format is functional, cell-based. In a few lines: as §2
The nature of assay [5]: Antiproliferative activity against human U251MG cells assessed as inhibition of cell growth after 72 hrs by MTT assay. Format: functional, cell-based. Particulars: U-251, 72 h. In a few lines: (§3)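 Short-term GBM cultures derived from tumour biopsies, and U251MG, kept in Hams F10 with 10% foetal calf serum at 37 °C without CO2. Cells seeded at 10³ per well and grown 48 h. Then dosed at 0.01–1000 µM in quadruplicate, compound renewed every 24 h, followed by 24 h recovery in compound-free medium. MTT (1 mg/mL) added for 4 h, formazan dissolved in DMSO, OD570 read. IC50 from nonlinear regression vs untreated controls.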
On the technique in general: Tetrazolium assays rely on reduction of a dye to a coloured formazan, in cell work by metabolically active cells.

Assay [6] is described as follows: Antiproliferative activity against human IN1760 cells assessed as inhibition of cell growth after 72 hrs by MTT assay. Format: functional, cell-based. The note with it: IN1760, 72 h. In a few lines:
as §3

Assay [7] is described as follows: Antiproliferative activity against human IN1265 cells assessed as inhibition of cell growth after 72 hrs by MTT assay. The format is functional, cell-based. In outline: as §3
Assay [8] can be described thus: Antiproliferative activity against human IN1472 cells assessed as inhibition of cell growth after 72 hrs by MTT assay. Format: functional, cell-based. The note with it: IN1472, 72 h. In outline: as §3
Assay [9] is described as follows: Antiproliferative activity against human IN859 cells assessed as inhibition of cell growth […] by MTS assay. The format is functional, cell-based.
Assay [10] deals with U-87 MG. Put plainly: Induction of autophagy in human U87MG cells assessed as acidic vesicular organelle formation at 500 uM after 1 hr by acridine orange based flow cytometry in presence of 5 mM, MA. Format: functional, cell-based. Particulars: U-87MG ATCC. In outline:
(§4)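 Acridine orange AVO assay as above: compound at 500 µM for 60 min, given together with 3-methyladenine 5 mM dissolved in medium. Then 3 µM acridine orange for 15 min at 37 °C, flow cytometry at ex/em 488/615 nm. Two experiments.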

The subject of assay [11] is 1321-N1. Put plainly: Induction of autophagy in human 1321N1 cells assessed as acidic vesicular organelle formation at 500 uM after 1 hr by acridine orange based flow cytometry in presence of 5 mM, MA. The format is functional, cell-based. In a few lines: as §4
For assay [12], the system named is U-87 MG. Nature of the assay: Induction of autophagy in human U87MG cells assessed as acidic vesicular organelle formation at 500 uM after 1 hr by acridine orange based flow cytometry. The format is functional, cell-based. Particulars: U-87MG ATCC. In outline:
(§5)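 Cells at 20,000/well in six-well plates, attached overnight. Treated with compound at 500 µM for 60 min, then stained with 3 µM acridine orange for 15 min at 37 °C in the dark. Washed in PBS, trypsinized, strained. Red fluorescence read by flow cytometry at ex/em 488/615 nm (PE-Texas Red). Vehicle ≤0.5% ethanol. One of two experiments shown.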

In assay [13] the test system is 1321-N1. Put plainly: Induction of autophagy in human 1321N1 cells assessed as acidic vesicular organelle formation at 500 uM after 1 hr by acridine orange based flow cytometry. The format is functional, cell-based. In outline: as §5
A further assay relates to U-87MG ATCC. Nature of the assay: Antiproliferative activity against human U87MG cells assessed as inhibition of cell viability after 48 hrs by MTS assay in presence of 500 uM antioxidant, ascorbic acid. The format is functional, cell-based.
The subject of assay [14] is 1321-N1. Put plainly: Antiproliferative activity against human 1321N1 cells assessed as inhibition of cell viability after 48 hrs by MTS assay in presence of 500 uM antioxidant, ascorbic acid. The format is functional, cell-based.
The subject of assay [15] is U-87 MG. Put plainly: Induction of oxidative stress in human U87MG cells assessed as reactive oxygens species generation at 500 uM after 1 hr by H2DCFDA dye based flow cytometry in presence of 500 uM antioxidant, ascorbic acid. Format: functional, cell-based. Particulars: U-87MG ATCC. In a few lines: (§6)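 Run as the carboxy-H2DCFDA ROS flow-cytometry assay (25 µM dye for 30 min, then compound at 500 µM for 60 min, read at ex/em 488/519 nm), with ascorbic acid 500 µM added under the same procedure and time point.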

The subject of assay [16] is 1321-N1. Nature of the assay: Induction of oxidative stress in human 1321N1 cells assessed as reactive oxygens species generation at 500 uM after 1 hr by H2DCFDA dye based flow cytometry in presence of 500 uM antioxidant, ascorbic acid. Format: functional, cell-based. In outline: as §6
Assay [17] is described as follows: Antiproliferative activity against human U87MG cells assessed as inhibition of cell growth after 48 hrs by MTS assay. Format: functional, cell-based, U-87MG ATCC. In outline:
(§7)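 1321N1 grown in DMEM with 10% FBS and 2 mM L-glutamine; U87MG in EMEM with 10% FBS, 2 mM L-glutamine, 1 mM pyruvate and 1% NEAA; 37 °C, 5% CO2. Seeded overnight at 3500 (1321N1) or 4000 (U87MG) cells/200 μl, 50–60% confluent. Compound added in quadruplicate for 48 h. MTS reagent added for 60 min, A490 read. IC50 vs vehicle (≤0.5% ethanol or DMSO) by nonlinear regression.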

Assay [18] is described as follows: Antiproliferative activity against human 1321N1 cells assessed as inhibition of cell growth after 48 hrs by MTS assay. Format: functional, cell-based. In outline: as §7
Assay [19] can be described thus: Antiproliferative activity against human U87MG cells assessed as inhibition of cell growth at 400 uM after 48 hrs by MTS assay. Format: functional, U-87MG ATCC. Particulars: U-87 MG, read-out: GI.

Broadly, the IC50 is the concentration at which inhibition is half-maximal.

Turning to `CC(C)(C)OO`, the outcome in the assay on U-87 MG [1] and with 1321-N1 [2] was Active.

In the case of `OCc1c(-c2ccccc2)[nH]c2ccccc12`, the outcome with U-87 MG [3] and in the assay with 1321-N1 [4] was Active.

Turning to `Oc1ccccc1-c1cc2ccccc2[nH]1` [2-(2'-HYDROXYPHENYL)-1H-INDOLE], the IC50 in assay [5] was 92 µM; in assay [6] it was more than 1000 µM; in assay [7], 90 µM; in assay [8] it was 48 µM; in assay [9] it was 400 µM. The result in the assay with U-87 MG [10], in the assay with 1321-N1 [11], with U-87 MG [15] and in the assay with 1321-N1 [16] was inactive. For the same compound, the result with U-87 MG [12], with 1321-N1 [13], in the assay with U-87 MG [3] and in the assay on 1321-N1 [4] was Active. Besides, the inhibition result with U-87MG ATCC and with 1321-N1 [14] was “inactive” in each case.

Turning to `COc1ccccc1-c1cc2ccccc2[nH]1` [2-(2'-METHOXYPHENYL)-1H-INDOLE], the result in the assay with U-87 MG [3] and in the assay on 1321-N1 [4] was inactive. Besides, the IC50 entry in assay [17] (u-87mg atcc) and in assay [18] (1321-n1) was “Not Active” throughout.

For the compound `O=Cc1c(-c2ccccc2)[nH]c2ccccc12` [2-PHENYL-1H-INDOLE-3-CARBALDEHYDE], the IC50 entry in assay [17] (u-87mg atcc) and in assay [18] (1321-n1) was “Not Active” throughout.

Consider `c1ccc(-c2cc3ccccc3[nH]2)cc1` [2-PHENYL-1H-INDOLE], for which the outcome in the assay on U-87 MG [3] and with 1321-N1 [4] was inactive. In addition, the inhibition of growth at 400 µM in assay [19] came out at 7%. The IC50 entry in assay [17] (u-87mg atcc) and in assay [18] (1321-n1) was “Not Active” throughout.

For `OCc1c[nH]c2ccccc12` [INDOLE-3-CARBINOL], the IC50 in assay [17] (Homo sapiens, U-87 MG, 48 h, read-out: IC50) is 526 µM; in [18] (Homo sapiens, 1321-N1, 48 h, read-out: IC50) it was 309 µM.
